These results are taken from ChEMBL document CHEMBL1154599 (J Med Chem, 2009).

Active and inactive are the calls of the source. No cut-off for these calls is given here. A value given as a limit tells only on which side of the number the result lay.

Data set [1] deals with Mus musculus. Nature of the data set: Ex vivo inhibition of MAO-B in C57Bl mouse brain at 0.5 mg/kg, po after 2 hrs by radioenzymatic assay. Also noted: scale not given: the % may be the effect or the level left. It is filed as functional. In outline:
(§1)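 C57Bl mice (n = 6 per group) given 0.5 mg/kg orally and killed at 0.5, 1, 2, 4, 8 or 16 h. Brain homogenates in 0.1 M phosphate pH 7.40 assayed radioenzymatically for MAO-B with [14C]PEA. Mean ± SEM, ANOVA with Dunnett's test.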

For data set [2], the target named is T1, Cytochrome P450 1A2 (Homo sapiens, UniProt P05177).
T1 sequence (P05177 whole entry): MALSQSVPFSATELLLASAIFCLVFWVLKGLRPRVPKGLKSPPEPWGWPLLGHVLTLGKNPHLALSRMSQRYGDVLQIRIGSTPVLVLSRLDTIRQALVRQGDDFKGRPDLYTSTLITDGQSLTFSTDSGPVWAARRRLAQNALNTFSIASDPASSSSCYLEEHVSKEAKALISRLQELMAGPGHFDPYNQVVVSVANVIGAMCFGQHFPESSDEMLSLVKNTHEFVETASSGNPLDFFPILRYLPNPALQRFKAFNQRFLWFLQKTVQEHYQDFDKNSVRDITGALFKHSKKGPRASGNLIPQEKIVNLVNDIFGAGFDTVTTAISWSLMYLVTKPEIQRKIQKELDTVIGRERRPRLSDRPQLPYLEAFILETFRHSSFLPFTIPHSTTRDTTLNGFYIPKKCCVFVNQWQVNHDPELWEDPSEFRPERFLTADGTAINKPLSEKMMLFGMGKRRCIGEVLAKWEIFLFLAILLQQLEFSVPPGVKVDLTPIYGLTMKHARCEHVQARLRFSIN
As to the kind of experiment: Inhibition of human recombinant CYP1A2. It is filed as ADME. In outline: (§2)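 Recombinant human CYP supersomes were incubated at 37 C in incubation/NADPH regenerating buffer with isoform-specific substrates that turn fluorescent on metabolism. The substrate was 3-cyano-7-ethoxycoumarin for CYP1A2 and 7-methoxy-4-trifluoromethylcoumarin for CYP2C9. Fluorescence was read at the appropriate excitation/emission wavelengths, with a literature inhibitor as positive control in each assay.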

The target in data set [3] is Cytochrome P450 2E1 (Homo sapiens, UniProt P05181). As to the kind of experiment: Inhibition of human recombinant CYP2E1. It is filed as ADME. The essentials: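 Human recombinant CYP isoenzymes (supersomes) were incubated at 37 C with the test compound in incubation/NADPH-regenerating buffer plus a fluorogenic substrate. The substrate was 3-[2-(N,N-diethyl-N-methylammonium)ethyl]-7-methoxy-4-methylcoumarin for CYP2D6 and 7-methoxy-4-phenylcoumarin for CYP2E1. Fluorescent product was read at isoform-appropriate wavelengths, with a literature inhibitor as positive control. IC50 came from nonlinear regression of at least seven concentrations, each in duplicate.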
Sequence of Cytochrome P450 2E1 (P05181 whole entry, canonical isoform): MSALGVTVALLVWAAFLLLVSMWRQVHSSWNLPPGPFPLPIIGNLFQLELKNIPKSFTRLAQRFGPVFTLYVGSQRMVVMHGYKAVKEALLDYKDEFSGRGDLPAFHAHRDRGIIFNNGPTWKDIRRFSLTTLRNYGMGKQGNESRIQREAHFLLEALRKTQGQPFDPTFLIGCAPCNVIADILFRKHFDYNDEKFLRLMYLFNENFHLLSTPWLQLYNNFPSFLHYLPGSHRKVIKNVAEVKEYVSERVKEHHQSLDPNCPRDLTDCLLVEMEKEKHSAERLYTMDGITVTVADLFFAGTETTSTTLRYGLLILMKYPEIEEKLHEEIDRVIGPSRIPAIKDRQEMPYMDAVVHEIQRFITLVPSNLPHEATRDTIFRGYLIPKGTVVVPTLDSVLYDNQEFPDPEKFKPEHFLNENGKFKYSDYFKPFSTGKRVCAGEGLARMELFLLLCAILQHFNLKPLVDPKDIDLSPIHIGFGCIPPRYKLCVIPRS

Data set [4] is described as follows: Octanol-water partition coefficient, log P by potentiometric titration. It is filed as physicochemical.
Data set [5] addresses Amine oxidase [flavin-containing] B (Homo sapiens) (UniProt P27338). As to the kind of experiment: Inhibition of MAO-B in human platelet rich plasma by radioenzymatic assay.
In data set [6] the target is Cytochrome P450 2C9 (Homo sapiens, UniProt P11712). Nature of the data set: Inhibition of human recombinant CYP2C9. It is filed as ADME. In outline: as §2
Sequence of Cytochrome P450 2C9 (P11712 whole entry): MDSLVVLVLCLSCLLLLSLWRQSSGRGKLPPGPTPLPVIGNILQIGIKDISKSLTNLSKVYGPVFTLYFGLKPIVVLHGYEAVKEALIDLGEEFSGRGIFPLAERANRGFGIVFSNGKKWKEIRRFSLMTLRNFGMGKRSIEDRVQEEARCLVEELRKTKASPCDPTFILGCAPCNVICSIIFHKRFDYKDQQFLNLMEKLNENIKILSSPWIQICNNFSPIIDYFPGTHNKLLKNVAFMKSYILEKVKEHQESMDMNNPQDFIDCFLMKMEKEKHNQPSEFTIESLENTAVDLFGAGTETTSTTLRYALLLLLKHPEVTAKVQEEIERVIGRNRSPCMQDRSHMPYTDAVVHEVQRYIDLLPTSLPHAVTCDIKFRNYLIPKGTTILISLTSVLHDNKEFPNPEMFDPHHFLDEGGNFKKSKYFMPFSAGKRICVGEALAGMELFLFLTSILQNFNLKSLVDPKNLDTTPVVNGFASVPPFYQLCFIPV
For data set [7], the system named is Mus musculus. Nature of the data set: Ex vivo inhibition of MAO-B in C57Bl mouse brain at 0.5 mg/kg, po after 8 hrs by radioenzymatic assay. It is filed as functional. Also noted: scale not given: the % may be the effect or the level left. The essentials:
as §1

Data set [8] addresses Cytochrome P450 3A4 (Homo sapiens, UniProt P08684). Nature of the data set: Inhibition of human recombinant CYP3A4. It is filed as ADME. The essentials: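 Human recombinant CYP supersomes incubated at 37 °C with compound in NADPH-regenerating buffer, with fluorogenic substrates: 3-cyano-7-ethoxycoumarin for CYP2C19, […] for CYP3A4. Fluorescence read on a plate reader. Known isoform inhibitors run as positive controls in every assay.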

Data set [9] has as its system Mus musculus. As to the kind of experiment: Ex vivo inhibition of MAO-B in C57Bl mouse brain at 0.5 mg/kg, po after 30 mins by radioenzymatic assay. Also noted: scale not given: the % may be the effect or the level left. Type of data set: functional. In outline: as §1
The species named for data set [10] is Rattus norvegicus. Nature of the data set: Selectivity index, ratio of IC50 for rat MAO-A to IC50 for rat MAO-B. In outline: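 Ratio of IC50 values from rat brain mitochondrial radioenzymatic assays: MAO-A with [14C]5-HT 5 μM, 30 min, and MAO-B with [14C]PEA 0.5 μM, 10 min. Both after 30 min preincubation with compound at 37 °C.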
Data set [11] can be described thus: Dissociation constant, pKa by potentiometric titration. Type of data set: physicochemical. In outline:
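5 × 10^-4 M sample in 0.15 M KCl acidified to pH 1.8 with 0.5 M HCl, then titrated to pH 12.2 with carbonate-free 0.5 M KOH. Run at 25 ± 0.5 °C under slow argon flow, with a blank titration for standardization. pKa taken from the Bjerrum difference curve.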

The test system of data set [12] is SH-SY5Y. Nature of the data set: Cytotoxicity against human SH-SY5Y cells assessed as cellular damage up to 10 uM after 24 hrs by MTS assay. It is filed as functional, cell-based. In outline: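 Human neuroblastoma SH-SY5Y cells kept in DMEM with 10% heat-inactivated FBS. Seeded at 6.25 × 10^4/cm2 and grown 72 h to subconfluence. Switched to serum-free neurobasal medium 30 min before compound, then 24 h at 37 °C with 1, 3, 10, 30 or 100 μM compound. Viability read by colorimetric MTS assay.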
In general terms: Formazan colour is commonly taken as a measure of viable cells.

Data set [13] can be described thus: Permeability across PAMPA membrane assessed as retention at 2.5 mM by HDM-PAMPA assay. It is filed as ADME. The note with it: 2500 µM. The essentials: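 Hexadecane artificial membrane (0.75 μL per well, applied as 5% v/v in hexane, hexane evaporated) on polycarbonate filters; donor and acceptor in 0.1 M phosphate buffer pH 6.8 with 5% DMSO (iso-pH); 5 h at room temperature, shaking at 75 rpm; quadruplicate. Donor and acceptor concentrations read by UV at λmax. Retention, CA(t)/CD(0) and Pe calculated by the stated equations, τLAG neglected; membrane integrity checked by electrical resistance.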
For orientation: PAMPA measures passive passage across an artificial lipid membrane.

Sequence of Cytochrome P450 3A4 (P08684 whole entry, canonical isoform): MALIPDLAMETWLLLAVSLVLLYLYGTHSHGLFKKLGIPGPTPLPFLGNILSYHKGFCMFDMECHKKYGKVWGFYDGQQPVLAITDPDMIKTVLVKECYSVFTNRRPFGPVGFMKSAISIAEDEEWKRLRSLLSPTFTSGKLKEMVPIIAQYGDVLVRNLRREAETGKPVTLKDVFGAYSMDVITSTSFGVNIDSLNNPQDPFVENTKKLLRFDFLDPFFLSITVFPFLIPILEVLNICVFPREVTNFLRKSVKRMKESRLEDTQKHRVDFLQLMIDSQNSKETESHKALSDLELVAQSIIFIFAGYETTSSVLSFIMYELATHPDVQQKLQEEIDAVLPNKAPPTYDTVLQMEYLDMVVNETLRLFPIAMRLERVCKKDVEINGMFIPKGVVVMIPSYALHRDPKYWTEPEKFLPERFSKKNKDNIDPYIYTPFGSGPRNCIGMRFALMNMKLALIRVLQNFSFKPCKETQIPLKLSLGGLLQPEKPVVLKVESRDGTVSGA
Sequence of Amine oxidase [flavin-containing] B (Homo sapiens) (P27338 whole entry, looked up): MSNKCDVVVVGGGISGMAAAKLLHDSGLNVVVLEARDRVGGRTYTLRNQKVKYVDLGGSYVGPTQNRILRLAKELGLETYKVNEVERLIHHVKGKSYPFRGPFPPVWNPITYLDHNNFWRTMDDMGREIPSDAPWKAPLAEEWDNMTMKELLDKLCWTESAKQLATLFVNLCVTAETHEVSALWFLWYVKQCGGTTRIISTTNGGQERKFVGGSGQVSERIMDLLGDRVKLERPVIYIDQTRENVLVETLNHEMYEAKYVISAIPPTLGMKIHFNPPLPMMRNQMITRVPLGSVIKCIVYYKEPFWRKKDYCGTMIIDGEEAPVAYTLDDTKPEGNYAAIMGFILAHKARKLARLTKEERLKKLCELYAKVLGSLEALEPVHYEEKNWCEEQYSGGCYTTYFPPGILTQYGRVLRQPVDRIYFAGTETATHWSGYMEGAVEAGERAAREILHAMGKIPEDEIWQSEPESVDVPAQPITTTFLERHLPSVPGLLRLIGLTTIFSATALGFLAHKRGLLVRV

As for `CNCc1cc(=O)oc2cc(OCc3cccc(Cl)c3)ccc12.CS(=O)(=O)O`, the Activity in [1] turned out to be 90%; in data set [7], 60%; in [9], 84%. In addition, the IC50 in data set [2] was over 5 µM; in data set [3], over 5 µM; in data set [5] it was 0.003 µM; in data set [6], over 5 µM; in data set [8] it was over 5 µM. In data set [4], the logP is 2.49. Further, in [10], the Ratio IC50 turned out to be 457. The same compound yielded a pKa in [11] of 7.18. The result in [12] was inactive. Further, the permeability in [13] worked out at 10%.

One may read the IC50 as the midpoint of a concentration-inhibition curve. As usually defined, the logP is the decadic logarithm of the partition coefficient of the neutral form, usually between octanol and water. In general, pKa refers to the negative logarithm of the acid dissociation constant.
